# Laboratory results as given in PubChem BioAssay.
# The source made the active and inactive calls.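 The calls were made as follows, unless noted: active = viability at or below 10% of carrier control in both of two separate runs; inconclusive = viability at or below 10% in only one of the two runs; inactive = the rest.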
# Legend:
# [1] = Her2 expression decrease, cell viability multiplex – SKBR3 breast tumor cells, AlphaScreen, ATP viability, primary screen (AID 461;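 active = Her2 level under about 52% in both replicate screens, with viability over 70% of control, limit read from the data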;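 as to Her2 level: lower value means less Her2 protein in the cells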;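 as to viability: percent of carrier control wells set as 100% viability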); settings: SKBR3 Her2 protein level, 18-24 h, measured here: SKBR3 viability, ATP luminescence, at 10 µM
# [2] = molecular target: Receptor tyrosine-protein kinase erbB-2 (Homo sapiens) (UniProt P04626); assay: as above; settings: 18-24 h, at 10 µM, stronger effect = lower value
# [3] = reduced viability of SK-BR-3 breast cancer cells – cell-based, 24 h, human, pilot screen (AID 572); settings: SK-BR-3 viability, CellTiter-Glo luminescence, at 10 µM, stronger effect = lower value;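 also: compound exposure lasted between 18 and 24 h rather than exactly 24 h; 100% = carrier-treated control wells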
# [4] = HUVEC growth inhibition – cell-based, human, primary screen (AID 575;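 active = viability at or below 30% in both replicate assays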;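 also: 100% = median of untreated cell wells with 0.1% DMSO on each plate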); settings: HUVEC proliferation, CellTiter-Glo luminescence, 72 h; at 10 µM; stronger effect = lower value
# In short: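 Assay system: primary human umbilical vein endothelial cells / Buffer or medium: endothelial basal medium with 2% FBS plus growth supplements / Compound dosing: one dose, 10 µM final, 0.1% DMSO / Timing: 72 h treatment at 37 °C / Signal: CTG luminescence / Benchmarks: 32 DMSO-only cell-control wells (high), 32 MePR drug-control wells (low) per plate / Plate: collagen-coated 384-well format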
# [5] = H69AR cell proliferation blockers – human, duplicate replicates, primary screen (AID 580;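 active = viability at or under a set limit in both replicates, limit being median viability minus 3 SD, cut at about 48% in these data, passing the limit was not always enough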;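 also: 100% = mean luminescence of untreated wells and 0% = no signal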); settings: H69AR lung tumor cells viability, ATP luminescence, 72 h; at 10 µM; stronger effect = lower value
# [6] = MRP1 drug-resistance reversers in H69AR cells – cell-based, doxorubicin co-treatment, pilot screen (AID 601;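 active = viability loss from added drug above about 55%, and viability with drug at most 40%, in both replicates, limit read from the data, passing the limit was not always enough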); settings: CellTiter-Glo, 72 h, at 10 µM; for differential viability (reversal): stronger effect = higher value
# [7] = yeast transport mutant growth inhibition pilot in 384-well plates, post-Golgi transport modulator project (AID 636; in the data active = inhibition above about 31%); settings: absorbance 615 nm, about 18 h, stronger effect = higher value
# [8] = growth suppression of yeast trafficking mutant, preliminary HTS, modulators of trafficking downstream of Golgi apparatus project, 1536-format plate, OD 615 nm (AID 637; in the data active = inhibition above about 30%); settings: yeast transport mutant growth, absorbance 615 nm, 18 h; stronger effect = higher value
# [9] = H69AR cells + 2 uM doxorubicin, measured here: viability with 2 uM doxorubicin, stronger effect = lower value
# [10] = H69AR cells, compound alone cytotoxicity
# Receptor tyrosine-protein kinase erbB-2 (Homo sapiens), sequence (P04626 whole entry, looked up): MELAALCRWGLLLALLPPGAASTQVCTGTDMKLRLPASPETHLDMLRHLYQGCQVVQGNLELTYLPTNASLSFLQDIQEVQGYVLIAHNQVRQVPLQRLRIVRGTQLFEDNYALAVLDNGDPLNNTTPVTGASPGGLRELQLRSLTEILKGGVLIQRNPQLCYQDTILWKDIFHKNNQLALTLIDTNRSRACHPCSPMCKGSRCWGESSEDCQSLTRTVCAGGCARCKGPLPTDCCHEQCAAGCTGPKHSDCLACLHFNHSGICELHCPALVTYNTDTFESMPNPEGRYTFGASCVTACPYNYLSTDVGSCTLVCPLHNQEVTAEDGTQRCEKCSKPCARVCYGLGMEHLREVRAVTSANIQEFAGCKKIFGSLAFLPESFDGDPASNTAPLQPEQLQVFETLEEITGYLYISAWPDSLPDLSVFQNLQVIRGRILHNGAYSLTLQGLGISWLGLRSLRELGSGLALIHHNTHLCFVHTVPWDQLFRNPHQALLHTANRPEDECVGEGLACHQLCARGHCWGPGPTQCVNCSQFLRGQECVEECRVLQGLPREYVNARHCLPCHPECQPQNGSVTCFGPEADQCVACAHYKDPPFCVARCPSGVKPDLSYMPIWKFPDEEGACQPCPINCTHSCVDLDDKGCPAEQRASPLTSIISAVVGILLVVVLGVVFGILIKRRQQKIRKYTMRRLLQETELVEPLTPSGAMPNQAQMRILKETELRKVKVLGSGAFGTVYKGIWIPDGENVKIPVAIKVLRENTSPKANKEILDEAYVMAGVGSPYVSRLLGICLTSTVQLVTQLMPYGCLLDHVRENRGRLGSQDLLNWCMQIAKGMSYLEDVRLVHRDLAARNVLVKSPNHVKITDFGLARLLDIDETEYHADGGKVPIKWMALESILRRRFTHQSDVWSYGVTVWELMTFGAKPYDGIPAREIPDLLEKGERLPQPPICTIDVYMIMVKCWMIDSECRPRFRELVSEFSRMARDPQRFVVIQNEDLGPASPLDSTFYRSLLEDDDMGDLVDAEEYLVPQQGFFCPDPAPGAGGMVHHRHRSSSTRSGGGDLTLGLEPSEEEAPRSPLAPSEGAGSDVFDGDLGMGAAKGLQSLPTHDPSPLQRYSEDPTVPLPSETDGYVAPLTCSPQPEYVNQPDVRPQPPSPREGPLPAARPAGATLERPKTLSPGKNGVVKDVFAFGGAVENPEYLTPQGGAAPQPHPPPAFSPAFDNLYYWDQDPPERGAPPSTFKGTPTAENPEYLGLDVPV
SMILES,viability [1],Her2 level [2],viability [3],viability [4],viability [5],differential viability (reversal) ([6]; H69AR cells + 2 uM doxorubicin),"viability [6, 9]","viability [6, 10]",inhibition [7],inhibition [8]
CCCN(CCC)S(=O)(=O)c1ccc(NS(C)(=O)=O)cc1,110%,124% (inactive),110% (inactive),98.2% (inactive),105% (inactive),6.41% (inactive),99%,105%,-1.18% (inactive),-5.83% (inactive)
COc1cc(OC)cc(C(=O)N2c3ccc(F)cc3CCC2C)c1 (stereo not given),94.5%,89% (inactive),94.5% (inactive),112% (inactive),97.5% (inactive),6.82% (inactive),90.7%,97.5%,-0.14% (inactive),-3.02% (inactive)
CC(C)CCn1c(N)c(S(=O)(=O)c2cccs2)c2nc3ccccc3nc21,171%,43% (active),171% (inactive),49.8% (inactive),42.9% (active),-14.9% (inactive),57.7%,42.9%,-3.95% (inactive),-3.17% (inactive)
CC(NC(=O)COc1ccc(Br)cc1)C(=O)O (stereo not given),108%,114% (inactive),108% (inactive),104% (inactive),91.8% (inactive),4.2% (inactive),87.6%,91.8%,-3.64% (inactive),-2.33% (inactive)
c1ccc(-c2nnc(-c3ccco3)n2-c2ccccc2)cc1,81.5%,78% (inactive),81.5% (inactive),87% (inactive),88.1% (inactive),-10.6% (inactive),98.6%,88.1%,-6.08% (inactive),3.61% (inactive)
COc1ccc2c(c1)[nH]c1c(=O)n(CCN(C)C)cnc12,105%,85.5% (inactive),105% (inactive),104% (inactive),91.8% (inactive),-8.28% (inactive),100%,91.8%,-3.16% (inactive),1.48% (inactive)
CCOC(=O)c1c(C)[nH]c(C(=O)CSc2nc3ccccc3o2)c1C,85.5%,85% (inactive),85.5% (inactive),88.6% (inactive),73.3% (inactive),-18.9% (inactive),92.2%,73.3%,-1.15% (inactive),-5.17% (inactive)
CCn1cc(C(C)NC(=O)COc2ccc(Cl)cc2C)c(C)n1 (stereo not given),97%,101% (inactive),97% (inactive),93.9% (inactive),105% (inactive),13.9% (inactive),91.3%,105%,-2.89% (inactive),-4% (inactive)
O=C(CCOc1ccccc1)NCc1ccccc1,122%,102% (inactive),122% (inactive),89.9% (inactive),89.6% (inactive),-0.41% (inactive),90%,89.6%,4.03% (inactive),28.9% (inactive)
CCN(CC)S(=O)(=O)c1ccc(NC2CCCc3ccccc32)nc1 (stereo not given),71.5%,77% (inactive),71.5% (inactive),88.6% (inactive),86% (inactive),0.97% (inactive),85.1%,86%,-4.46% (inactive),-3.17% (inactive)
CN(C)S(=O)(=O)c1ccc2c(c1)C(CC(=O)O)OC2=O (stereo not given),94%,96.5% (inactive),94% (inactive),111% (inactive),96.1% (inactive),-0.855% (inactive),96.9%,96.1%,-1.6% (inactive),17.1% (inactive)
Cc1ccc(S(=O)(=O)N2CCCC2C(=O)n2nc(C)cc2C)cc1 (stereo not given),114%,90% (inactive),114% (inactive),90.1% (inactive),83.5% (inactive),2.58% (inactive),80.9%,83.5%,-7.97% (inactive),3.67% (inactive)
O=C(NCCc1c[nH]c2ccccc12)c1ccc(S(=O)(=O)NCc2ccco2)cc1,93.5%,83.5% (inactive),93.5% (inactive),60.2% (inactive),65.6% (inactive),-11.9% (inactive),77.5%,65.6%,-1.82% (inactive),-5.4% (inactive)
O=C(CCS(=O)(=O)c1cc(Br)cc2c1N(C(=O)C1CC1)CC2)NCC1CCCO1 (stereo not given),122%,110% (inactive),122% (inactive),95.5% (inactive),81.8% (inactive),-3.57% (inactive),85.4%,81.8%,0.51% (inactive),11.8% (inactive)
Cc1cc(NC(=O)CCC(=O)N(c2cccnc2)C(C(=O)NC2CCCC2)c2ccccc2F)no1 (stereo not given),99%,104% (inactive),99% (inactive),99.4% (inactive),93.3% (inactive),4.7% (inactive),88.6%,93.3%,3.2% (inactive),-2.46% (inactive)
CCc1ccc(CNCc2cccnc2)cc1,91%,100% (inactive),91% (inactive),91.2% (inactive),92.4% (inactive),6.96% (inactive),85.4%,92.4%,-1.82% (inactive),-2% (inactive)

SMILES,viability [1],Her2 level [2],viability [3],viability [4],viability [5],differential viability (reversal) ([6]; H69AR cells + 2 uM doxorubicin),"viability [6, 9]","viability [6, 10]",inhibition [7],inhibition [8]
CCOC(=O)c1cc(CC)sc1NC(=O)CCC(=O)O,121%,93% (inactive),121% (inactive),96% (inactive),93.8% (inactive),2.2% (inactive),91.6%,93.8%,-6.13% (inactive),0.32% (inactive)
O=C(NCc1ccccc1)C1CCCN1S(=O)(=O)c1cccc2cccnc12 (stereo not given),94%,99.5% (inactive),94% (inactive),93% (inactive),110% (inactive),15.6% (inactive),94.4%,110%,-0.53% (inactive),-0.98% (inactive)
CCOC(=O)c1[nH]c2ccccc2c1NC(=O)C(CC)CC,98.5%,99.5% (inactive),98.5% (inactive),80.8% (inactive),93.3% (inactive),13.9% (inactive),79.4%,93.3%,-4.27% (inactive),5.5% (inactive)
COc1ncnc2c1N=C1CC(C)(C)CC(N)=C1S2,92.5%,86% (inactive),92.5% (inactive),99% (inactive),87.5% (inactive),4.68% (inactive),82.8%,87.5%,-5.07% (inactive),-2.3% (inactive)
CN(C)S(=O)(=O)Nc1ccc(Br)cc1F,108%,82.5% (inactive),108% (inactive),86.9% (inactive),102% (inactive),13.6% (inactive),88.5%,102%,-5.2% (inactive),-8.1% (inactive)
c1ccc(CCn2nnnc2C(c2cccs2)N2CCOCC2)cc1 (stereo not given),102%,77.5% (inactive),102% (inactive),99.2% (inactive),107% (inactive),12.8% (inactive),94%,107%,-5.62% (inactive),-1.59% (inactive)
CCOC(=O)C(CCc1nnc(N)s1)C(=O)OCC,87.5%,89% (inactive),87.5% (inactive),110% (inactive),108% (inactive),12.8% (inactive),95.2%,108%,-4.53% (inactive),-0.48% (inactive)
Cc1ccc(S(=O)(=O)N(CC(=O)NCc2ccco2)Cc2ccccc2F)cc1,92%,108% (inactive),92% (inactive),104% (inactive),107% (inactive),21.3% (inactive),85.5%,107%,-2.67% (inactive),-5.97% (inactive)
Cn1c(=O)[nH]c(=O)c2c1nc(N1CCNCC1)n2CCOc1ccccc1,79.5%,108% (inactive),79.5% (inactive),81.1% (inactive),82% (inactive),-8.6% (inactive),90.6%,82%,4.32% (inactive),10.8% (inactive)
O=C(C1CCC(N2C(=O)C3CC=CCC3C2=O)CC1)N1CCCCC1 (stereo not given),75.5%,113% (inactive),75.5% (inactive),96.3% (inactive),91.8% (inactive),8.11% (inactive),83.7%,91.8%,0.64% (inactive),-5.83% (inactive)
Cc1ccc(-c2noc(CCC(=O)NCCc3ccccc3Cl)n2)cc1,77.5%,90% (inactive),77.5% (inactive),103% (inactive),99.6% (inactive),12% (inactive),87.7%,99.6%,-3.29% (inactive),-5.17% (inactive)
CCOC(=O)c1cccnc1SCC(=O)NC(C)CC (stereo not given),92%,93% (inactive),92% (inactive),96.7% (inactive),102% (inactive),9.73% (inactive),92.3%,102%,2.08% (inactive),-3.61% (inactive)
Cc1c(=O)n(OCc2ccccn2)c2ccccc2[n+]1[O-],84%,76% (inactive),84% (inactive),105% (inactive),94.2% (inactive),8.18% (inactive),86%,94.2%,-5.92% (inactive),-1.27% (inactive)
COc1cc(-c2nn3c(-c4cccnc4)nnc3s2)cc(OC)c1OC,101%,98.5% (inactive),101% (inactive),90.3% (inactive),92.6% (inactive),6.8% (inactive),85.8%,92.6%,-4.87% (inactive),-4.35% (inactive)
CC(=O)c1cnc2cc(-c3ccccc3)nn2c1C,91.5%,110% (inactive),91.5% (inactive),91.4% (inactive),103% (inactive),19.5% (inactive),83.1%,103%,0% (inactive),-10.7% (inactive)
COc1cc(OC)cc(C(=O)NCCN2CCOCC2)c1,105%,92% (inactive),105% (inactive),98.3% (inactive),94.1% (inactive),1.49% (inactive),92.6%,94.1%,-4.47% (inactive),-4.36% (inactive)
